# In ChEMBL document CHEMBL2346608, “New annelated thieno[2,3-e][1,2,3]triazolo[1,5-a]pyrimidines, with potent anticancer activity, designed through VLAK protocol” (2013):
# Assays:
# Format in all cases: functional
# [1] = system: MOLT-4; test: Antiproliferative activity against human MOLT4 cells after 48 hrs by sulforhodamine B assay; settings: MOLT-4, 48 h
# How it was run: (§1)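 Cells grown in RPMI 1640 with 5% FBS and 2 mM L-glutamine, plated at 5000–40,000 cells/well and preincubated 24 h at 37 °C, 5% CO2. Five drug concentrations (10-fold or ½-log dilutions from DMSO stocks) applied for 48 h. TCA-fixed (final 10% adherent, 16% suspension), SRB-stained, A515 read. Growth versus time-zero and control wells gave GI50, TGI, LC50.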
# [2] = system: HCT-116; test: Antiproliferative activity against human HCT116 cells after 48 hrs by sulforhodamine B assay; settings: HCT-116, 48 h; how it was run: as §1
# [3] = system: MDA-MB-435; test: Antiproliferative activity against human MDA-MB-435 cells after 48 hrs by sulforhodamine B assay; settings: MDA-MB-435, 48 h; how it was run: as §1
# [4] = system: MDA-MB-468; test: Antiproliferative activity against human MDA-MB-468 cells after 48 hrs by sulforhodamine B assay; settings: MDA-MB-468, 48 h; how it was run: as §1
# [5] = system: MDA-MB-231; test: Antiproliferative activity against human MDA-MB-231 cells after 48 hrs by sulforhodamine B assay; settings: MDA-MB-231, 48 h; how it was run: as §1
# [6] = system: ACHN; test: Antiproliferative activity against human ACHN cells after 48 hrs by sulforhodamine B assay; how it was run: as §1
# [7] = system: NCI-H322M; test: Antiproliferative activity against human NCI-H322M cells after 48 hrs by sulforhodamine B assay; how it was run: as §1
# [8] = system: LOX IMVI; test: Antiproliferative activity against human LOXIMVI cells after 48 hrs by sulforhodamine B assay; how it was run: as §1
# [9] = system: COLO 205; test: Antiproliferative activity against human COLO205 cells after 48 hrs by sulforhodamine B assay; settings: COLO 205, 48 h; how it was run: as §1
# [10] = system: OVCAR-3; test: Antiproliferative activity against human OVCAR3 cells after 48 hrs by sulforhodamine B assay; settings: OVCAR-3, 48 h; how it was run: as §1
# [11] = system: OVCAR-5; test: Antiproliferative activity against human OVCAR5 cells after 48 hrs by sulforhodamine B assay; settings: OVCAR-5, 48 h; how it was run: as §1
# [12] = system: SF-295; test: Antiproliferative activity against human SF295 cells after 48 hrs by sulforhodamine B assay; settings: SF-295, 48 h; how it was run: as §1
# [13] = system: SNB-19; test: Antiproliferative activity against human SNB19 cells after 48 hrs by sulforhodamine B assay; settings: SNB-19, 48 h; how it was run: as §1
# [14] = system: SF-539; test: Antiproliferative activity against human SF539 cells after 48 hrs by sulforhodamine B assay; settings: SF-539, 48 h; how it was run: as §1
# [15] = system: PC-3; test: Antiproliferative activity against human PC3 cells after 48 hrs by sulforhodamine B assay; settings: PC-3, 48 h; how it was run: as §1
# [16] = system: T47D; test: Antiproliferative activity against human T47D cells after 48 hrs by sulforhodamine B assay
# How it was run: (§2)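 Cells in RPMI 1640 with 5% FBS and 2 mM L-glutamine were seeded at 5000–40,000/well according to doubling time and preincubated 24 h at 37 °C in 5% CO2. Time-zero plates were TCA-fixed when drug was added. Five 10-fold or ½-log dilutions from DMSO stocks were added for 48 h. After SRB staining, A515 was read and GI50 derived from [(Ti−Tz)/(C−Tz)]×100 = 50.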
# [17] = system: UACC-62; test: Antiproliferative activity against human UACC62 cells after 48 hrs by sulforhodamine B assay; settings: UACC-62, 48 h; how it was run: as §2
# [18] = system: A498; test: Antiproliferative activity against human A498 cells after 48 hrs by sulforhodamine B assay; settings: A498, 48 h; how it was run: as §1
# [19] = system: DU-145; test: Antiproliferative activity against human DU145 cells after 48 hrs by sulforhodamine B assay; settings: DU-145, 48 h; how it was run: as §1
# [20] = system: NCI/ADR-RES; test: Antiproliferative activity against human NCI/ADR-RES cells after 48 hrs by sulforhodamine B assay; how it was run: as §1
# [21] = system: HL-60; test: Antiproliferative activity against human HL60 (TB) cells after 48 hrs by sulforhodamine B assay; settings: HL-60, 48 h
# How it was run: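 NCI 60-cell panel protocol: cells in RPMI 1640 with 5% FBS and 2 mM L-glutamine, plated 24 h at 37 °C/5% CO2 before dosing. Compounds dissolved in DMSO and tested at five concentrations (10-fold or ½ log serial dilutions) for 48 h. Suspension cells fixed with 80% TCA (final 16%), SRB stained, absorbance at 515 nm. GI50 derived from time-zero-corrected growth.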
# [22] = system: U-251; test: Antiproliferative activity against human U251 cells after 48 hrs by sulforhodamine B assay; settings: U-251, 48 h; how it was run: as §2
# [23] = system: SK-OV-3; test: Antiproliferative activity against human SKOV3 cells after 48 hrs by sulforhodamine B assay; settings: SK-OV-3, 48 h; how it was run: as §1
# [24] = system: SW-620; test: Antiproliferative activity against human SW620 cells after 48 hrs by sulforhodamine B assay; settings: SW-620, 48 h; how it was run: as §2
# [25] = system: K562; test: Antiproliferative activity against human K562 cells after 48 hrs by sulforhodamine B assay; settings: K562, 48 h; how it was run: as §1
# [26] = system: SN12C; test: Antiproliferative activity against human SN12C cells after 48 hrs by sulforhodamine B assay; how it was run: as §1
# [27] = Antiproliferative activity against human EKVX cells after 48 hrs by sulforhodamine B assay; how it was run: as §1
# [28] = read-out: pLC50 (the source's name) (converted)
smiles,measurement,setting,value
O=C(CCCn1c(=O)c2sc3ccccc3c2n2nnc(-c3ccccc3)c12)NCCc1c[nH]cn1,GI50,[1],1.17 µM
same,GI50,[2],0.339 µM
same,LC50,[2],> 100 µM
same,TGI,[2]; read-out: pTGI (converted),1.66 µM
same,GI50,[3],1.48 µM
same,LC50,[3],6.31 µM
same,TGI,[3]; read-out: pTGI (converted),3.09 µM
same,GI50,[4],1.7 µM
same,LC50,[4],7.94 µM
same,TGI,[4]; read-out: pTGI (converted),3.72 µM
same,GI50,[5],1.91 µM
same,LC50,[5],6.76 µM
same,TGI,[5]; read-out: pTGI (converted),3.63 µM
same,GI50,[6],1.66 µM
same,LC50 (50% lethal concentration),[6],5.5 µM
same,TGI,[6]; read-out: pTGI (converted),3.02 µM
same,GI50,[7],2.24 µM
same,LC50,[7],21.4 µM
same,TGI,[7]; read-out: pTGI (converted),5.5 µM
same,GI50,[8],1.58 µM
same,CC50,[8]; [28],5.37 µM
same,TGI,[8]; read-out: pTGI (converted),2.95 µM
same,GI50,[9],1.1 µM
same,LC50,[9],> 100 µM
same,TGI,[9]; read-out: pTGI (converted),4.79 µM
same,GI50,[10],1.51 µM
same,LC50,[10],6.61 µM
same,TGI,[10]; read-out: pTGI (converted),3.16 µM
same,GI50,[11],1.2 µM
same,TGI,[11]; read-out: pTGI (converted),2.75 µM
same,GI50,[12],1.7 µM
same,TGI,[12]; read-out: pTGI (converted),3.63 µM
same,GI50,[13],1.7 µM
same,LC50,[13],> 100 µM
same,TGI,[13]; read-out: pTGI (converted),5.01 µM
same,GI50,[14],0.661 µM
same,LC50,[14],5.75 µM
same,TGI,[14]; read-out: pTGI (converted),2.19 µM
same,LC50,[15],> 100 µM
same,TGI,[15]; read-out: pTGI (converted),> 100 µM
same,GI50,[16],1.41 µM
same,LC50,[16],> 100 µM
same,TGI,[16]; read-out: pTGI (converted),4.47 µM
same,GI50,[17],1.91 µM
same,LC50 (concentration killing 50% of cells),[17],6.61 µM
same,TGI,[17]; read-out: pTGI (converted),3.55 µM
same,GI50,[18],1.55 µM
same,LC50,[18],5.75 µM
same,TGI,[18]; read-out: pTGI (converted),3.02 µM
same,GI50,[19],1.55 µM
same,LC50,[19],5.75 µM
same,TGI,[19]; read-out: pTGI (converted),2.95 µM
same,GI50,[20],3.24 µM
same,LC50,[20],> 100 µM
same,TGI,[20]; read-out: pTGI (converted),> 100 µM
same,GI50,[21],1.41 µM
same,CC50,[21]; [28],> 100 µM
same,TGI,[21]; read-out: pTGI (converted),6.31 µM
same,GI50,[22],1.05 µM
same,LC50,[22],4.68 µM
same,TGI,[22]; read-out: pTGI (converted),2.24 µM
same,GI50,[23],3.47 µM
same,LC50,[23],66.1 µM
same,TGI,[23]; read-out: pTGI (converted),15.5 µM
same,GI50,[24],0.407 µM
same,GI50,[25],0.437 µM
same,GI50,[26],0.269 µM
same,LC50,[26],5.13 µM
same,TGI,[26]; read-out: pTGI (converted),1.86 µM
same,GI50,[27],2.69 µM
same,LC50,[27],> 100 µM
same,TGI,[27]; read-out: pTGI (converted),8.71 µM
